Results as given in the array DNA melting data of Ke et al. (doi:10.1101/2024.01.08.574731).

Key:
[1] = folding enthalpy; higher = less favourable; fluorescence melt of hairpins on a sequencing array, two-state fit; conditions: sodium 0.088 M
Summary of the method: (§1)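 In 50 mM Na-HEPES pH 8.0 containing 25 mM NaCl, hairpins from the library on a sequenced MiSeq flow cell were imaged for Cy3 fluorescence at 2.5 °C steps up to 60 °C, with Cy3 and quencher oligos annealed. After normalisation to pre-quench Cy3 and to control constructs, two-state fits with bootstrapping gave melting temperature and folding enthalpy. Four replicates were combined by inverse-variance weighting, and fitted temperatures were shifted up by 9.35 °C to match UV melts.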

[2] = melting temperature; fluorescence melt of hairpins on a sequencing array, two-state fit, raised by 9.35 °C to match UV melts; conditions: sodium 0.088 M
Summary of the method: as §1

Q: For GGGGTAGGAAACTGCCCC ((((.((....)).)))), which folding enthalpy [1] is on record?
A: -47.3 kcal/mol

Q: What about the Tm [2] of the same sequence?
A: 57.2 °C

Q: Which folding enthalpy [1] does the source give for GGGGAGGGAAACCCCCCC ((((.((....)).)))) here?
A: -34.1 kcal/mol

Q: What about the Tm [2] of the same sequence?
A: 54.5 °C

Q: For GATCGCCGGAGCGATC ((((((....)))))), which folding enthalpy [1] is on record?
A: -31.6 kcal/mol

Q: And the Tm [2]?
A: 68.9 °C

Q: For CAGATGAAAATCTG (((((....))))), which folding enthalpy [1] is on record?
A: -22.9 kcal/mol

Q: And the Tm [2]?
A: 44.4 °C

Q: Which results are given for GGCAATCGAAAGATGGCC (((.(((....))).)))?
A: folding enthalpy [1]: -41.9 kcal/mol; Tm [2]: 57.8 °C

Q: Which folding enthalpy [1] does the source give for GCGCATGGAAACACGCGC ((((.((....)).)))) here?
A: -40.4 kcal/mol

Q: And the Tm [2]?
A: 56.1 °C

Q: What does the source list for GGGTAGGGAAACCTATCC ((.((((....)))).))?
A: folding enthalpy [1]: -29.7 kcal/mol; Tm [2]: 46.6 °C

Q: Which folding enthalpy [1] does the source give for GGTTGACCGAAAGGTACC (((..(((....)))))) here?
A: -16.5 kcal/mol

Q: What about the Tm [2] of the same sequence?
A: 36.4 °C

Q: Which results are given for GATCCCGGTGGGATC ((((((...))))))?
A: folding enthalpy [1]: -29.6 kcal/mol; Tm [2]: 65.7 °C

Q: Which folding enthalpy [1] does the source give for GATCGCTCCGGCGATC ((((((....)))))) here?
A: -39.2 kcal/mol

Q: What about the Tm [2] of the same sequence?
A: 68.4 °C

Q: For GCAGCCGAAAGGCTTTGC ((((((....)))..))), which folding enthalpy [1] is on record?
A: -10.2 kcal/mol

Q: What about the Tm [2] of the same sequence?
A: 42.2 °C

Q: For GCTTCCGAAAGGATGAGC ((((((....)))..))), which folding enthalpy [1] is on record?
A: -18.7 kcal/mol

Q: And the Tm [2]?
A: 41.2 °C

Q: For GTCTGCCGAAAGGCTGAC (((.(((....))).))), which folding enthalpy [1] is on record?
A: -30.5 kcal/mol

Q: And the Tm [2]?
A: 62.1 °C

Q: Which results are given for GGGGAAGCGAAAGCTCCC (((..(((....))))))?
A: folding enthalpy [1]: -17.8 kcal/mol; Tm [2]: 59.8 °C

Q: For GATCCAATCATGGATC ((((((....)))))), which folding enthalpy [1] is on record?
A: -37.5 kcal/mol

Q: And the Tm [2]?
A: 50.8 °C

Q: With GGTTGTCGAAAGACCACC (((.(((....))).))) as the sequence, how does the folding enthalpy [1] read?
A: -26.2 kcal/mol

Q: And the Tm [2]?
A: 48.3 °C

Q: For GGCGGAGGAAACCCCGCC (((((.(....).))))), which folding enthalpy [1] is on record?
A: -33.4 kcal/mol

Q: What about the Tm [2] of the same sequence?
A: 64.5 °C

Q: For GCCCTCGGAAACGAGAGC ((.((((....)))).)), which folding enthalpy [1] is on record?
A: -27.2 kcal/mol

Q: What about the Tm [2] of the same sequence?
A: 49.1 °C

Q: With CGGCCCGGAAACGGACCG (((.(((....))).))) as the sequence, how does the folding enthalpy [1] read?
A: -37.7 kcal/mol

Q: What about the Tm [2] of the same sequence?
A: 57.6 °C

Q: Which folding enthalpy [1] does the source give for GTTTGTGGAAACACAGAC ((.((((....)))).)) here?
A: -23.6 kcal/mol

Q: And the Tm [2]?
A: 43.9 °C

Q: For GTCGAATCGAAAGATGAC (((..(((....)))))), which folding enthalpy [1] is on record?
A: -19.9 kcal/mol

Q: And the Tm [2]?
A: 32.6 °C

Q: Which folding enthalpy [1] does the source give for CGGCACGGAAACGTCCG (((.(((....)))))) here?
A: -21.8 kcal/mol

Q: What about the Tm [2] of the same sequence?
A: 47.9 °C

Q: Which folding enthalpy [1] does the source give for GCGATCCGAAAGGACGC (((.(((....)))))) here?
A: -37.7 kcal/mol

Q: And the Tm [2]?
A: 61.3 °C

Q: Which folding enthalpy [1] does the source give for GTTAGCGAAAGCTATAAC ((((((....)))..))) here?
A: -12.7 kcal/mol

Q: And the Tm [2]?
A: 31.4 °C

Q: Which folding enthalpy [1] does the source give for GCCCCTTCGAAAGAAGGC (((..(((....)))))) here?
A: -8.55 kcal/mol

Q: What about the Tm [2] of the same sequence?
A: 37 °C

Q: Which folding enthalpy [1] does the source give for GATCTGGGTCCAGATC ((((((....)))))) here?
A: -42.5 kcal/mol

Q: What about the Tm [2] of the same sequence?
A: 52.7 °C

Q: What does the source list for GTGGCCGAAAGGCAGCAC ((((((....)))..)))?
A: folding enthalpy [1]: -14.1 kcal/mol; Tm [2]: 46.3 °C

Q: Which folding enthalpy [1] does the source give for GCTTTGCGAAAGCATGGC ((..(((....)))..)) here?
A: -16.7 kcal/mol

Q: What about the Tm [2] of the same sequence?
A: 49.5 °C

Q: For GATCAACACCTTGATC ((((((....)))))), which folding enthalpy [1] is on record?
A: -32.7 kcal/mol

Q: What about the Tm [2] of the same sequence?
A: 46.7 °C

Q: Which folding enthalpy [1] does the source give for GCTGCTGGAAACAGCAAC (.(((((....))))).) here?
A: -12.1 kcal/mol

Q: What about the Tm [2] of the same sequence?
A: 44.3 °C

Q: What does the source list for GCGTAGGGAAACTTGCGC (((.(.(....).).)))?
A: folding enthalpy [1]: -28.5 kcal/mol; Tm [2]: 42.3 °C

Q: Which results are given for GACAATACGAAAGTAGTC (((..(((....))))))?
A: folding enthalpy [1]: -16.4 kcal/mol; Tm [2]: 30.3 °C

Q: For GCGGGCGAAAGCCCACGC ((((((....)))..))), which folding enthalpy [1] is on record?
A: -14 kcal/mol

Q: What about the Tm [2] of the same sequence?
A: 65.5 °C

Q: What does the source list for GCGAATACTCGC ((((....))))?
A: folding enthalpy [1]: -22.1 kcal/mol; Tm [2]: 46.2 °C

Q: What does the source list for GGACCCTCGAAAGAGTCC (((..(((....))))))?
A: folding enthalpy [1]: -16.3 kcal/mol; Tm [2]: 35.9 °C

Q: Which folding enthalpy [1] does the source give for GATCAGCGTTCTGATC ((((((....)))))) here?
A: -37.3 kcal/mol

Q: What about the Tm [2] of the same sequence?
A: 49.8 °C

Q: What does the source list for GTAGGCGAAAGCCTATAC ((((((....)))..)))?
A: folding enthalpy [1]: -9.56 kcal/mol; Tm [2]: 45.2 °C

Q: For GCGGTTCCGAAAGGACGC (((..(((....)))))), which folding enthalpy [1] is on record?
A: -25 kcal/mol

Q: What about the Tm [2] of the same sequence?
A: 51.7 °C

Q: For GTATTAGAAATAATAC ((((((....)))))), which folding enthalpy [1] is on record?
A: -22.2 kcal/mol

Q: What about the Tm [2] of the same sequence?
A: 31.9 °C

Q: For GATCACTTATGTGATC ((((((....)))))), which folding enthalpy [1] is on record?
A: -37.5 kcal/mol

Q: What about the Tm [2] of the same sequence?
A: 56.7 °C

Q: What does the source list for GTGAACGAAAGTTCAC ((((((....))))))?
A: folding enthalpy [1]: -26 kcal/mol; Tm [2]: 68.6 °C

Q: Which folding enthalpy [1] does the source give for GATCAGCGGCTGATC ((((((...)))))) here?
A: -51 kcal/mol

Q: And the Tm [2]?
A: 50.7 °C

Q: Which folding enthalpy [1] does the source give for GCCATGCGAAAGCATTGC ((.((((....)))).)) here?
A: -21.2 kcal/mol

Q: What about the Tm [2] of the same sequence?
A: 54 °C

Q: For GATCATATAATGATC ((((((...)))))), which folding enthalpy [1] is on record?
A: -31.6 kcal/mol

Q: What about the Tm [2] of the same sequence?
A: 49 °C

Q: With GACGCCGAAAGGCTAGTC ((((((....)))..))) as the sequence, how does the folding enthalpy [1] read?
A: -18.1 kcal/mol

Q: What about the Tm [2] of the same sequence?
A: 46.8 °C

Q: Which folding enthalpy [1] does the source give for GGTTGGCGAAAGCCTACC (((.(((....))).))) here?
A: -25.3 kcal/mol

Q: And the Tm [2]?
A: 59.6 °C
